Assay outcomes: PubChem, The Scripps Research Institute Molecular Screening Center
PAFAH1B2 inh – blocks human PAF acetylhydrolase 1b catalytic subunit 2; recombinant PAFAH1B2, FP-rhodamine activity probe, fluorescence polarization; inhibition, % at 3.39 µM; actives 1.2% (n = 340,000);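 active = inhibition above the mean of all tested compounds plus 3 SD, cut at about 24% in these data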;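 note: 0% = enzyme with DMSO and 100% = wells lacking PAFAH1B2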
Target sequence (P68402 whole entry, looked up): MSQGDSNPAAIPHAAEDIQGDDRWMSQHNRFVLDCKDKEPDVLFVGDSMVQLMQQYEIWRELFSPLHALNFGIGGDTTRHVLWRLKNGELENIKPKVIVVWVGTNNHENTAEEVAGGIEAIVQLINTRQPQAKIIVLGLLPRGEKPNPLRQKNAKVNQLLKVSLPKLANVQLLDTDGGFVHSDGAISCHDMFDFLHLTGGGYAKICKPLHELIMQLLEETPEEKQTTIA
PAFAH1B3 inh – inhibitors of human PAFAH1B3; Q15102; recombinant PAFAH1B3, FP-rhodamine probe, fluorescence polarization; inhibition, % at 3.39 µM; actives 0.28% (n = 340,000);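 active = inhibition above the screen-wide average of all tested compounds plus 3 SD, cut at about 25% in these data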;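 note: 0% = enzyme with DMSO only and 100% = wells lacking PAFAH1B3 protein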
PAFAH2 inh – inhibitors of human PAFAH2 | actives 0.99% (n = 340,000) | Q99487 | recombinant PAFAH2, FP-rhodamine activity probe, fluorescence polarization | inhibition, % at 3.39 µM;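 active = inhibition above the mean over all tested compounds plus 3 SD, cut at about 30% in these data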;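 note: inhibitors block probe labeling of enzyme so polarization drops; 0% = enzyme with DMSO and 100% = wells lacking PAFAH2 protein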
pPAFAH inh – inhibitors of human plasma PAF acetylhydrolase (pPAFAH); Q13093; recombinant pPAFAH, FP-rhodamine probe fluorescence polarization; inhibition, % at 3.39 µM; actives 1.5% (n = 330,000); AID 463082;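 active = inhibition above the mean inhibition across the screen plus 3 SD, cut at about 25% in these data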;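 note: inhibitors block binding of the rhodamine activity-based probe so polarization drops; 0% = enzyme with DMSO and 100% = wells lacking pPAFAH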
RBBP9 inhibitor – blocks human serine hydrolase RBBP9; inhibition, % at 7.94 µM; actives 0.2% (n = 220,000); recombinant RBBP9, FP-Rh probe fluorescence polarization; O75884; AID 1515;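 active = inhibition above the campaign mean of all tested compounds plus 3 SD, cut at about 14% in these data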;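 note: plate controls were DMSO wells with RBBP9 for no effect and wells lacking RBBP9 protein for full effect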
Target sequence (O75884 whole entry, looked up): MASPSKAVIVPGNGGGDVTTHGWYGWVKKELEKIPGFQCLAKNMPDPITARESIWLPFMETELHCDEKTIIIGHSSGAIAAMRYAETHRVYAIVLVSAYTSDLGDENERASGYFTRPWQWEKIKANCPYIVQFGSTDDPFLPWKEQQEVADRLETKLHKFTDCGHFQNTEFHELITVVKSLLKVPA
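Measured by – fluorescence polarization · Test system – RBBP9 protein · Input – 2.5 µM RBBP9 dispensing solution, before mixing · Measure – percent inhibition from mP, scaled between DMSO and no-protein wells · Benchmarks – DMSO-treated enzyme wells and wells lacking RBBP9 · Times – preincubation 30 min plus labeling 45 min at 25 °C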
* marks the source's active call; other numbers are inactive results. Hits are enriched below; roughly 2.7% of the tested compounds scored in any of these assays.

For O=C(c1ccc(F)cc1)C1CCN(S(=O)(=O)c2ccccc2)CC1 the results were PAFAH1B2 inh 3, PAFAH1B3 inh -1, PAFAH2 inh -1, pPAFAH inh 3 and RBBP9 inhibitor 0.
Screening Cc1cccc(N2CCN(C(=O)n3ccnc3)CC2)c1C returned PAFAH1B2 inh -1, PAFAH1B3 inh 14, PAFAH2 inh 7, pPAFAH inh 33* and RBBP9 inhibitor 1.
`CN(C)S(=O)(=O)c1ccc(NC(=O)COc2ncnc3sccc23)cc1` gave PAFAH1B2 inh 1, PAFAH1B3 inh 3, PAFAH2 inh -3, pPAFAH inh 1 and RBBP9 inhibitor -9.
For CC(CCc1ccccc1)NS(=O)(=O)c1ccccc1 (stereo unspecified) the results were PAFAH1B2 inh 33*, PAFAH1B3 inh 8, PAFAH2 inh 4, pPAFAH inh 16 and RBBP9 inhibitor -1.
Screening COc1cc(C2NC(C(=O)O)CS2)ccc1OCc1ccccc1C#N (stereo unspecified) returned RBBP9 inhibitor -6.
`O=C(COC(=O)Cc1ccccc1F)Nc1ccc(SC(F)F)cc1` gave PAFAH1B2 inh 0, PAFAH1B3 inh 3, PAFAH2 inh 3, pPAFAH inh 26* and RBBP9 inhibitor -7.
For CCCCOC(=O)c1ccc(OC(=O)c2cccnc2)cc1 the results were PAFAH1B2 inh -3, PAFAH1B3 inh -2, PAFAH2 inh 2, pPAFAH inh 0 and RBBP9 inhibitor 2.
`O=C(Nc1ccccc1Oc1ccccc1)c1ccccc1F` gave PAFAH1B2 inh 0, PAFAH1B3 inh 3, PAFAH2 inh 2, pPAFAH inh 28* and RBBP9 inhibitor -5.
`COc1ccc(CN(C)C(=O)CCC(=O)N2CCN(S(=O)(=O)c3ccc(Cl)cc3)CC2)c(OC)c1` gave PAFAH1B2 inh 27*, PAFAH1B3 inh 0 and PAFAH2 inh -2.
`N/C(Cc1cccs1)=N\OC(=O)COc1ccc(Br)cc1` gave PAFAH1B2 inh 28*, PAFAH1B3 inh 9, PAFAH2 inh 2, pPAFAH inh 21 and RBBP9 inhibitor 3.
`N#CC1=C(c2ccc(-c3ccccc3)cc2)COC1=O` gave PAFAH1B2 inh 2, PAFAH1B3 inh 2, PAFAH2 inh 2, pPAFAH inh 26* and RBBP9 inhibitor -13.
For COc1cccc2cc(C(=O)NCCN3CCOCC3)c(=O)oc12 the results were PAFAH1B2 inh 0, PAFAH1B3 inh 3, PAFAH2 inh 7 and pPAFAH inh 4.
For O=C(Nc1ccc(Cl)cc1)Nc1ccc(N2CCOCC2)cc1 the results were PAFAH1B2 inh 2, PAFAH1B3 inh 8, PAFAH2 inh -4, pPAFAH inh 11 and RBBP9 inhibitor -1.
CCOC(=O)c1nnn(CC(=O)Nc2ccccc2OC)c1C(=O)OCC was read as PAFAH1B2 inh 4, PAFAH1B3 inh 0, PAFAH2 inh -4, pPAFAH inh 1 and RBBP9 inhibitor -1.
Screening COC/C=C/C1=CC2=CC(=O)C(C)(OC(=O)c3cnc4ccccc4n3)C(=O)C2=CN1CCc1ccccn1 (stereo unspecified) returned pPAFAH inh 25*.
Screening O=C(/C=C/c1ccccc1[N+](=O)[O-])NCc1ccncc1 returned PAFAH1B2 inh -2, PAFAH1B3 inh 5, PAFAH2 inh -3, pPAFAH inh 0 and RBBP9 inhibitor -5.
CCn1c(SCC(=O)c2ccc3c(c2)Cc2ccccc2-3)nnc1-c1ccc(N)cc1 was read as PAFAH1B2 inh -3, PAFAH1B3 inh 2, PAFAH2 inh 2, pPAFAH inh 3 and RBBP9 inhibitor -16.
`Cc1oc2c(O)c(O)ccc2c(=O)c1-c1ccc(Cl)cc1` gave PAFAH1B2 inh 5, PAFAH1B3 inh 22, PAFAH2 inh 23 and pPAFAH inh 30*.
CCOc1ccc(-n2c(C)cc(C(=O)NS(=O)(=O)c3ccc(C)cc3)c2C)cc1 was read as PAFAH1B2 inh -4, PAFAH1B3 inh 7, PAFAH2 inh 5, pPAFAH inh -6 and RBBP9 inhibitor 11.
Screening Cc1cc([N+](=O)[O-])nn1Cc1ccc(C(=O)N/N=C/c2ccc(N(C)C)cc2)cc1 returned PAFAH1B2 inh -2, PAFAH1B3 inh 5, PAFAH2 inh 1, pPAFAH inh 2 and RBBP9 inhibitor 7.
